Bioassay records: PubChem BioAssay, Johns Hopkins Ion Channel Center
This is a sample that favours compounds with a hit; in the whole collection about 3.1% have one here.
KCNK3 inh – human KCNK3 channel inhibition, primary screen | O14649 | CHO-KCNK3 thallium flux, FluxOR fluorescence; active compounds read low | B-score at 10 µM | actives 0.84% (n = 340,000) | AID 602410;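 active = B-score under library mean minus 4 SD, starting fluorescence ratio at most library mean plus 5 SD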;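 note: more negative B-score means stronger inhibition of thallium flux through KCNK3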
KCNK9 inh – human KCNK9 channel inhibition | Q9NPC2 | HEK293 KCNK9, FluxOR thallium flux fluorescence; active compounds read low | B-score at 10 µM | actives 1.2% (n = 310,000);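 active = ratio B-score over 3 SD below the library mean, with starting fluorescence within 5 SD of its mean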;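 note: negative B-score means less thallium flux so channel inhibition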
hERG rescue – hERG (human) protection from proarrhythmic block; Q12809; CHO-hERG, FluxOR thallium flux, dofetilide IC70 present; activation (rescue from dofetilide block), less the hit threshold, % at 10 µM; actives 0.51% (n = 310,000); AID 1511;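 active = activation above the mean of controls blocked by dofetilide plus 5 SD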;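 note: thallium influx through hERG after potassium depolarization seen as dye fluorescence rise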
KCNQ1 inh – blocks the human KCNQ1 potassium channel; P51787; actives 1.3% (n = 310,000); B-score at 10 µM; CHO-K1 KCNQ1, FluxOR thallium flux fluorescence; active compounds read high;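 active = compounds whose thallium flux B-score, printed positive for inhibition, exceeds three library SD while starting fluorescence stays within three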;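 note: channel opened by potassium depolarization with thallium stimulus after 20 min compound exposure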
KCNQ1 pot – human KCNQ1 channel potentiation or activation. B-score at 10 µM. CHO-K1 KCNQ1, thallium flux FluxOR fluorescence; active compounds read high. actives 0.35% (n = 310,000);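 active = fluorescence ratio B-score, a plate-corrected score, at least three library SD, with initial intensity B-score within 5 SD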
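Assay system: CHO-K1 cells stably expressing KCNQ1. Medium: assay buffer for compound exposure, DMSO matched across wells. Timing: 37 °C overnight plating, 90-min dark dye load, 20-min compound pretreatment. Signal: kinetic FluxOR fluorescence, 10 s baseline plus 110 s post-stimulus.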
KCNK9 block conf – human KCNK9 inhibitor confirmation; shares compounds with KCNK9 inh; HEK293 KCNK9 cells, FluxOR thallium flux fluorescence; inhibition, % at 10 µM; actives 43% (n = 4,900); AID 492992;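 active = thallium signal inhibited by more than 5 SD of the compound-free buffer control wells, on both duplicate plates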;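 note: 0% = assay buffer control wells without compound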
Kir21 sel – mouse Kir2.1 off-target activity of KCNK9 modulators. actives 4% (n = 4,900). inhibition, % at 10 µM. shares compounds with KCNK9 inh. Kir2.1 cells, FluxOR thallium flux fluorescence;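 active = thallium signal drop more than 5 SD beyond the mean of the no-compound control wells, seen in both duplicate plates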;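 note: signal is fluorescence rise after thallium addition divided by baseline fluorescence; plate controls were assay buffer only for no effect and full block by chlorpromazine control for full effect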
Target sequence (P35561 whole entry, looked up): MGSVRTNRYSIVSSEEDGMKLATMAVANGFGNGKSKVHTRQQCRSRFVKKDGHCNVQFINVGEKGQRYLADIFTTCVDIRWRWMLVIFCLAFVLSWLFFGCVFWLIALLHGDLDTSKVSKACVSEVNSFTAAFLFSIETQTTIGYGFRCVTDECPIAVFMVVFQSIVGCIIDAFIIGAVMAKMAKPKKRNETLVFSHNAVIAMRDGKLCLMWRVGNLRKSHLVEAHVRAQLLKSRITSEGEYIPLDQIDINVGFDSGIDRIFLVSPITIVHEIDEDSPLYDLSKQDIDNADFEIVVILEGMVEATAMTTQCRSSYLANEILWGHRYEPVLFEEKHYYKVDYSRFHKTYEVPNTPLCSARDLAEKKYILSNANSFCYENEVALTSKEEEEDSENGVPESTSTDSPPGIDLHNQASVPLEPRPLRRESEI
KCNK9 uninduced – second check of KCNK9 modulator effects in non-induced HEK293 cells. shares compounds with KCNK9 inh. FluxOR thallium flux. inhibition, % at 10 µM. actives 40% (n = 4,900). AID 492997;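 active = thallium signal drop beyond 5 SD of the untreated control mean, on both duplicate plates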;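 note: plate controls were buffer only IC0 wells for no effect and SID17386958 at its maximal inhibitory level for full effect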
Active calls of the source: *.

Screening C/C(=N\NC(=O)COc1cccc(C)c1)c1ccc2ccccc2c1O returned KCNK3 inh inactive, KCNK9 inh inactive, hERG rescue -14, KCNQ1 inh inactive and KCNQ1 pot inactive.
For COc1ccc(CC2(C)OC(c3ccc(C)cc3)=NN2C(C)=O)cc1 (stereo unspecified) the results were KCNK3 inh inactive, KCNK9 inh inactive, hERG rescue -17, KCNQ1 inh inactive, KCNQ1 pot inactive, KCNK9 block conf inactive, Kir21 sel inactive and KCNK9 uninduced inactive.
Screening Cc1ccc(-n2nc3c(c2NC(=O)C(C)(C)C)CS(=O)(=O)C3)cc1 returned KCNK3 inh inactive, KCNK9 inh inactive, hERG rescue -11, KCNQ1 inh inactive and KCNQ1 pot inactive.
For CCOc1ccc(CCNC(=O)c2ccc(=O)[nH]c2)cc1OCC the results were KCNK3 inh inactive, KCNK9 inh inactive, hERG rescue -6, KCNQ1 inh inactive and KCNQ1 pot inactive.
NS(=O)(=O)c1ccc(CCNC(=O)CSc2ccc([N+](=O)[O-])cc2)cc1 was read as KCNK3 inh inactive, KCNK9 inh inactive, hERG rescue -9, KCNQ1 inh inactive and KCNQ1 pot inactive.
`O=[N+]([O-])c1cc(/C=N\Nc2ccccn2)ccc1Cl` gave KCNK3 inh inactive, KCNK9 inh inactive, hERG rescue -5, KCNQ1 inh inactive and KCNQ1 pot inactive.
`COc1ccc(NC(=O)CN2C(=O)COc3ccc(C)cc32)cc1` gave KCNK3 inh inactive, KCNK9 inh inactive, hERG rescue -4, KCNQ1 inh inactive and KCNQ1 pot inactive.
Cc1ccc(NC(=O)CN2C(=O)S/C(=C\c3cc(C)n(-c4ccc(C(=O)O)cc4)c3C)C2=O)cc1 was read as KCNK3 inh inactive, KCNK9 inh inactive, hERG rescue -12, KCNQ1 inh inactive, KCNQ1 pot inactive, KCNK9 block conf inactive, Kir21 sel inactive and KCNK9 uninduced inactive.
`O=C(Cc1cccc(NC(=O)C2CCCN(C(=O)C3CCCCC3)C2)c1)Nc1cccc(C(=O)N2CCCCC2)c1` (stereo unspecified) gave KCNK3 inh inactive.
`Cc1ccc(NC(=O)CSc2nnnn2-c2cccnc2)c(C)c1` gave KCNK3 inh inactive, KCNK9 inh inactive, hERG rescue -3, KCNQ1 inh inactive and KCNQ1 pot inactive.
`S=c1nc(C2COc3ccccc3O2)[nH][nH]1` (stereo unspecified) gave KCNK3 inh inactive, KCNK9 inh inactive, hERG rescue -6, KCNQ1 inh inactive, KCNQ1 pot inactive, KCNK9 block conf inactive, Kir21 sel inactive and KCNK9 uninduced inactive.
Cc1nn(-c2ccccc2)c(N)c1Sc1ccc([N+](=O)[O-])cc1 was read as KCNK3 inh inactive, KCNK9 inh -13*, hERG rescue -16, KCNQ1 inh inactive, KCNQ1 pot inactive, KCNK9 block conf 73%*, Kir21 sel inactive and KCNK9 uninduced 34%*.
`CC(=O)N1c2ccccc2C2CCCC[C@H]21` (stereo partly specified) gave KCNK3 inh inactive.
`COc1ccccc1C(=O)Nc1ccncc1` gave KCNK3 inh inactive, KCNK9 inh inactive, hERG rescue -5, KCNQ1 inh inactive and KCNQ1 pot inactive.
COc1cccc(/C=N/n2c(SC)nnc2-c2ccccc2)c1OC was read as KCNK3 inh inactive, KCNK9 inh inactive, hERG rescue -12, KCNQ1 inh inactive and KCNQ1 pot inactive.
Screening O=C(OCC(=O)N1CCC(Cc2ccccc2)CC1)c1ccc(CO)cc1 returned KCNK3 inh inactive.
`COc1ccc(C(=O)Nc2ccccc2C(N)=O)cc1` gave KCNK3 inh inactive, KCNK9 inh inactive, hERG rescue -7, KCNQ1 inh inactive and KCNQ1 pot inactive.
`COc1ccc(C(=O)C2CCCN(C/C=C/c3ccccc3OC)C2)c(OC)c1` (stereo unspecified) gave KCNK3 inh inactive, KCNK9 inh inactive, hERG rescue -20, KCNQ1 inh inactive, KCNQ1 pot inactive, KCNK9 block conf inactive, Kir21 sel inactive and KCNK9 uninduced inactive.
`CCN(CCCNC(=O)CNC(=O)c1nn(-c2ccc(OC)c(OC)c2)c(=O)c2ccccc12)c1ccccc1` gave KCNK3 inh inactive, KCNK9 inh inactive, hERG rescue -9, KCNQ1 inh inactive and KCNQ1 pot inactive.
Cc1cc(Oc2cnn(C(C)(C)C)c(=O)c2Cl)cc(C(C)C)c1 was read as KCNK3 inh inactive, KCNK9 inh inactive, hERG rescue -21, KCNQ1 inh inactive, KCNQ1 pot inactive, KCNK9 block conf inactive, Kir21 sel inactive and KCNK9 uninduced inactive.
Cc1ccc(SCc2ccc(C(=O)N3CCCCC3)cc2)cc1 was read as KCNK3 inh inactive, KCNK9 inh inactive, hERG rescue -6, KCNQ1 inh inactive, KCNQ1 pot inactive, KCNK9 block conf inactive, Kir21 sel inactive and KCNK9 uninduced inactive.
Screening COc1ccc(/C=N/NC(=O)c2csc(-n3nc(C)cc3C(F)(F)F)n2)cc1 returned KCNK3 inh inactive, KCNK9 inh -10*, hERG rescue -12, KCNQ1 inh inactive, KCNQ1 pot inactive, KCNK9 block conf inactive, Kir21 sel inactive and KCNK9 uninduced 26%*.
For Cc1ccc(C23CC4CC(CC(CC(=O)N5CCOCC5)(C4)C2)C3)cc1 the results were KCNK3 inh inactive, KCNK9 inh inactive, hERG rescue -16, KCNQ1 inh inactive, KCNQ1 pot inactive, KCNK9 block conf inactive, Kir21 sel inactive and KCNK9 uninduced inactive.
For CC1CCN(c2ccccc2NC(=O)c2cc([N+](=O)[O-])ccc2N2CCOCC2)CC1 the results were KCNK3 inh inactive, KCNK9 inh -9.8*, hERG rescue -13, KCNQ1 inh 8*, KCNQ1 pot inactive, KCNK9 block conf 30%*, Kir21 sel inactive and KCNK9 uninduced 30%*.
COc1cc(NS(=O)(=O)c2ccc(NC(=S)NC(=O)c3sc4ccccc4c3Cl)cc2)nc(OC)n1 was read as KCNK3 inh inactive, KCNK9 inh inactive, hERG rescue -20, KCNQ1 inh inactive, KCNQ1 pot inactive, KCNK9 block conf inactive, Kir21 sel inactive and KCNK9 uninduced inactive.
CCCCn1c(SCc2nc3ccccc3s2)nc2ccccc2c1=O was read as KCNK3 inh inactive, KCNK9 inh -12*, hERG rescue -8, KCNQ1 inh inactive, KCNQ1 pot inactive, KCNK9 block conf 68%*, Kir21 sel inactive and KCNK9 uninduced 40%*.
`COCCCNC(=S)N1CCN(C(c2ccccc2)c2ccccc2)CC1` gave KCNK3 inh inactive, KCNK9 inh inactive, hERG rescue -9, KCNQ1 inh inactive and KCNQ1 pot inactive.
